# A selection: hits, their analogues and other compounds. The true share with any hit is near 4.8%.
# pPAFAH inh = pPAFAH (human) enzyme inhibition; Q13093; inhibition, % at 3.39 µM; hit rate 1.5% among 330,000; AID 463082; recombinant pPAFAH, FP-rhodamine probe fluorescence polarization;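 active = inhibition above the mean inhibition across the screen plus 3 SD, cut at about 25% in these data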;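 also: inhibitors block binding of the rhodamine activity-based probe so polarization drops; 0% = enzyme with DMSO and 100% = wells lacking pPAFAH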
# PAFAH1B2 inh = inhibitors of human PAFAH1B2; inhibition, % at 3.39 µM; P68402; recombinant PAFAH1B2, FP-rhodamine activity probe, fluorescence polarization; hit rate 1.2% among 340,000;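 active = inhibition above the mean of all tested compounds plus 3 SD, cut at about 24% in these data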;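 also: 0% = enzyme with DMSO and 100% = wells lacking PAFAH1B2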
# Target sequence (P68402 whole entry, looked up): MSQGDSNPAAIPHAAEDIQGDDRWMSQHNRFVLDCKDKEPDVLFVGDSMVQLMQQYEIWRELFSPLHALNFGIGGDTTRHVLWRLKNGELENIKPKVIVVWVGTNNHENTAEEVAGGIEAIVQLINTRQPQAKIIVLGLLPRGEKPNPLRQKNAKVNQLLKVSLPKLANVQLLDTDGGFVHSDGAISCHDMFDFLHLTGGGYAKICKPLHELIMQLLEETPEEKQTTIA
# UCH37 DUB inh = inhibitors of human deubiquitinating enzyme UCH37. inhibition, % (no concentration beside the values). purified proteasome/UCH37, Ub-AMC cleavage fluorescence. hit rate 0.33% among 330,000;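 active = mean inhibition over replicate wells above about 20%, limit read from the data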;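 also: 0% = compound-free wells with enzyme and 100% = wells lacking proteasome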
# Target sequence (Q9Y5K5 whole entry, looked up): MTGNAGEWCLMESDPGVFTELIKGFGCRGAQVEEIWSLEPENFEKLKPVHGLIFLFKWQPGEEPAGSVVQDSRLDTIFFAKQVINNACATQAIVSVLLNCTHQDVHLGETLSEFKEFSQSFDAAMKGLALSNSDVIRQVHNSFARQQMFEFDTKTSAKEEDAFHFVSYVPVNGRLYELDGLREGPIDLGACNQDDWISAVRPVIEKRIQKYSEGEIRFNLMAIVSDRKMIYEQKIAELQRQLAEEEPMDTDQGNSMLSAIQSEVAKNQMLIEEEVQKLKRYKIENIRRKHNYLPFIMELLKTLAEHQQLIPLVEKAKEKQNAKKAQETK
#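 Signal – fluorescence, ex 355 nm, em 460 nm · System – Proteasome-bound UCH37 · Input – 0.15 nM proteasome as dispensed · Timing – 30 min preincubation with enzyme, 25 min cleavage at room temperature · Read-out basis – percent inhibition of cleavage signal versus uninhibited and no-proteasome wells · Medium – Tris-HCl pH 7.4 with ATP-MgCl2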
# PAFAH1B3 inh = PAFAH1B3 (human) inhibition; Q15102; recombinant PAFAH1B3, FP-rhodamine probe, fluorescence polarization; inhibition, % at 3.39 µM; hit rate 0.28% among 340,000;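 active = inhibition above the screen-wide average of all tested compounds plus 3 SD, cut at about 25% in these data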;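 also: 0% = enzyme with DMSO only and 100% = wells lacking PAFAH1B3 protein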
# NR3A LBD binder = modulates the human NR3A ligand-binding domain; Tm shift relative to glycine control, % at 25 µM; AID 1259313; hit rate 2.5% among 340,000; NR3A LBD differential scanning fluorimetry, Tm shift; 0% = protein alone, 100% = glycine-bound protein;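 active = melting temperature shift of at least 10% of the positive control shift, at one fixed dose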
# PAFAH2 FP inh = PAFAH2 (human) inhibition | Q99487 | hit rate 0.99% among 340,000 | inhibition, % at 3.39 µM | AID 492956 | recombinant PAFAH2, FP-rhodamine activity probe, fluorescence polarization;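 active = inhibition above the mean over all tested compounds plus 3 SD, cut at about 30% in these data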;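 also: inhibitors block probe labeling of enzyme so polarization drops; 0% = enzyme with DMSO and 100% = wells lacking PAFAH2 protein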
# PAFAH1B3 conf FP = PAFAH1B3 (human) inhibition, confirmed | inhibition, % at 3.39 µM | hit rate 30% among 390 | recombinant PAFAH1B3, FP-Rh activity-based probe, fluorescence polarization | shares compounds with PAFAH1B3 inh;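 active = average inhibition over triplicate runs above the hit cutoff set in the earlier primary screen, cut at about 25% in these data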;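 also: 0% = enzyme with DMSO and 100% = wells lacking PAFAH1B3 protein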
# An asterisk follows results filed as active; nt = no result given.
SMILES,pPAFAH inh,PAFAH1B2 inh,UCH37 DUB inh,PAFAH1B3 inh,NR3A LBD binder,PAFAH2 FP inh,PAFAH1B3 conf FP
Cc1cccc(C(=O)Oc2ccc(/C=N/NC(=O)c3cc(O)cc(O)c3)cc2)c1,nt,5.1,nt,26.3*,13.9*,-16.6,12.0
O=C1c2ccccc2C(=O)c2c(O)c(O)cc(O)c21,47.0*,16.3,4.9,39.7*,-9.2,19.1,29.4*
COc1cc2c(cc1OC)CN(CCC(=O)c1ccc(Br)cc1)CC2,3.9,14.7,-6.3,32.7*,0.9,-2.7,27.8*
CCCCn1c(N)c(N(CCC(C)C)C(=O)COC(=O)c2ccc([N+](=O)[O-])s2)c(=O)[nH]c1=O,2.4,13.1,15.9,29.6*,0.7,25.0,21.8
CCOC(=O)c1nnn(-c2nonc2-n2cccc2)c1CN1CCC(C)CC1,0.2,6.8,-0.4,-1.3,-1.5,18.8,nt
CCn1c(C)cc(/C=C2/SC(=S)NC2=O)c1C,16.6,-1.3,4.1,-8.7,-0.1,8.0,nt
CCOC(=O)c1ccccc1N1C(=O)CSC1=S,-0.9,-2.2,1.5,38.0*,1.1,-0.1,37.9*
COc1cc(C(=O)NN=Cc2ccc(OC(=O)c3ccccc3Cl)cc2)ccc1O,nt,nt,2.8,nt,nt,nt,nt
COc1ccc(C(=O)c2c(C(F)(F)F)oc3c2C(=O)c2ccccc2C3=O)cc1,8.7,10.3,15.2,26.8*,-7.3,4.5,24.9
COc1ccc(-c2noc3c2-c2nc(-c4ccccc4Cl)sc2CC3)cc1,5.1,4.8,-2.9,0.3,-6.2,-10.5,nt
CN(C)CCCCCCCCCCC(=O)/C=N/O,6.2,12.2,nt,26.8*,1.5,8.0,21.8
Cc1ccnc(Nc2nc(-c3ccccc3)cs2)c1,11.0,8.4,6.0,10.6,-6.8,-5.3,nt
Cc1cccn2c(=O)c(C=NO)c(N3CCCCC3)nc12,nt,nt,2.3,nt,nt,nt,nt
Oc1cccc(C=NN2CCCCC2)c1O,nt,nt,0.5,nt,nt,nt,nt
O=[N+]([O-])c1ccc(N/N=C/c2ccccc2O)cc1,9.2,9.3,nt,26.1*,37.7*,5.6,14.9
O=C1C=C(Nc2cccnc2)c2ccccc2C1=O,nt,8.0,nt,52.6*,-0.3,8.3,27.4*
CC(C)NC(=S)NN=CC1=CCC2CC1C2(C)C (centres undefined),nt,nt,2.6,nt,nt,nt,nt
CN(C)CCCNc1cc(O)c2ncccc2c1,0.8,2.8,4.5,29.4*,1.1,0.4,13.2
CC1(C)C=C2C(=NN(c3ccccc3)C(N)=C2C#N)CO1,8.4,12.2,nt,44.4*,2.4,4.0,50.5*
C/C(=N\NC(=O)c1cc(-c2cccc([N+](=O)[O-])c2)n[nH]1)c1ccccc1O,18.8,6.4,nt,26.4*,25.7*,-5.3,13.7
Cc1ccc(NC(=S)NCc2cccs2)cc1,6.1,5.2,0.4,10.2,0.5,0.0,nt
C/C(C=NN1CCN(c2ccccc2)CC1)=C\c1ccccc1,nt,nt,4.2,nt,nt,nt,nt
CCOc1ccc(NC2=CC(=O)C(=O)c3ccccc32)cc1,nt,14.5,nt,49.5*,0.3,13.7,31.4*
Cc1ccc(N(CC(=O)NCc2ccco2)C(=O)CCC(=O)Nc2ccccn2)cc1C,7.0,-0.5,3.8,2.5,-8.3,6.4,nt
COc1cc(C)c(Cl)cc1S(=O)(=O)NCc1ccco1,2.7,-2.4,0.1,8.5,3.4,7.0,nt
SMILES,pPAFAH inh,PAFAH1B2 inh,UCH37 DUB inh,PAFAH1B3 inh,NR3A LBD binder,PAFAH2 FP inh,PAFAH1B3 conf FP
S=c1[nH]nc(COc2ccccc2)n1/N=C/c1ccccc1Br,12.9,9.1,nt,9.0,-10.2,10.7,nt
CCCCNC(=O)C1CC(c2cccc(F)c2)=NO1 (centres undefined),5.2,5.7,0.7,6.4,2.5,4.3,nt
CC1(C)OC(=O)C(=Cc2ccc(-c3ccc(Cl)c(C(=O)O)c3)o2)C(=O)O1,9.2,4.2,2.2,10.4,1.3,8.5,nt
CCOC(=O)C1CCN(C(=O)c2cc(S(=O)(=O)N(C)C)ccc2N2CCCC2)CC1,-4.2,-3.1,7.6,6.0,-0.6,-5.2,nt
O=C(Nc1ccc(O)cc1)C1CC=CCC1 (centres undefined),17.1,12.6,7.4,27.4*,-3.4,25.6,12.2
Fc1ccc2nc(Nc3nc4cc5c(cc4s3)OCO5)sc2c1,24.3,23.2,-34.5,43.0*,30.6*,-32.2,43.7*
COc1ccc(C)cc1Nc1n[n+](C)c(-c2c3ccccc3cc3ccccc23)s1,7.5,2.9,0.3,6.0,-1.8,-10.1,nt
COc1ccc(C=NNC(=O)c2cccnc2)c(C(=O)O)c1OC,nt,nt,9.5,nt,nt,nt,nt
COc1ccc(C=NNC(=O)CON=C(C)c2cccs2)cc1,nt,nt,0.0,nt,nt,nt,nt
